Source: ChEMBL document CHEMBL4373711, “Development of 3,5-Dinitrophenyl-Containing 1,2,4-Triazoles and Their Trifluoromethyl Analogues as Highly Efficient Antitubercular Agents Inhibiting Decaprenylphosphoryl-β-d-ribofuranose 2'-Oxidase” (J Med Chem, 2019)
≈ marks a conversion by molar mass, not a printed value. Calls of active or inactive are those of the source. The calls are words filed in the database; no cut-off is given here.

Experiments:
[1] = system: Mycobacterium tuberculosis; assay: Antimycobacterial activity against Mycobacterium tuberculosis H37Rv CNCTC My 331/88 after 14 days; format: functional; conditions: H37Rv CNCTC My 331/88, 336 h
How it was run: (§1)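 M. tuberculosis strains (H37Rv and clinical MDR/XDR isolates) tested by microdilution in Šula's semisynthetic medium. Compounds were dissolved in DMSO and tested at 32 to 0.03 µM in twofold steps. Inoculum was a 1.0 McFarland suspension diluted 10-3. Plates were incubated at 37 °C and read at 14 and 21 days.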

[2] = system: Mycobacterium tuberculosis; assay: Antimycobacterial activity against Mycobacterium tuberculosis H37Rv CNCTC My 331/88 after 21 days; format: functional; conditions: H37Rv CNCTC My 331/88, 504 h; how it was run: as §1
Mycobacterium avium [3] = assay: Antimycobacterial activity against Mycobacterium avium CNCTC My 330/88 after 14 days; format: functional; conditions: CNCTC My 330/88, 336 h
How it was run: (§2)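 M. avium was tested by microdilution in Šula's semisynthetic medium, with compounds dissolved in DMSO and serially diluted from 1000 down to 1. Inoculum was a 1.0 McFarland suspension diluted 10-5. Plates were incubated at 37 °C and read at 14 and 21 days. […] Isoniazid and rifampicin served as standards.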

Mycobacterium avium [4] = assay: Antimycobacterial activity against Mycobacterium avium CNCTC My 330/88 after 21 days; format: functional; conditions: CNCTC My 330/88, 504 h; how it was run: as §2
Mycobacterium kansasii [5] = assay: Antimycobacterial activity against Mycobacterium kansasii CNCTC My 235/80 after 7 days; format: functional; conditions: CNCTC My 235/80, 168 h
How it was run: (§3)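 Microdilution in Šula's semisynthetic medium; compounds in DMSO at 32–0.03 µM. Inoculum from 1.0 McFarland suspension diluted 10-4. […] Isoniazid and rifampicin as reference drugs.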

Mycobacterium kansasii [6] = assay: Antimycobacterial activity against Mycobacterium kansasii CNCTC My 235/80 after 14 days; format: functional; conditions: CNCTC My 235/80, 336 h; how it was run: as §3
Mycobacterium kansasii [7] = assay: Antimycobacterial activity against Mycobacterium kansasii CNCTC My 235/80 after 21 days; format: functional; conditions: CNCTC My 235/80, 504 h; how it was run: as §3
Mycobacterium kansasii [8] = assay: Antimycobacterial activity against Mycobacterium kansasii 6509/96 after 7 days; format: functional; conditions: 6509/96, 168 h; how it was run: as §3
Mycobacterium kansasii [9] = assay: Antimycobacterial activity against Mycobacterium kansasii 6509/96 after 14 days; format: functional; conditions: 6509/96, 336 h; how it was run: as §3
Mycobacterium kansasii [10] = assay: Antimycobacterial activity against Mycobacterium kansasii 6509/96 after 21 days; format: functional; conditions: 6509/96, 504 h; how it was run: as §3
Staphylococcus aureus [11] = assay: Antibacterial activity against Staphylococcus aureus subsp. aureus ATCC 29213 CCM 4223 at highest concentration measured after 24 to 48 hrs by alamar blue dye based broth microdilution assay; format: functional, organism-based
Staphylococcus aureus [12] = assay: Antibacterial activity against methicillin-resistant Staphylococcus aureus subsp. aureus ATCC 43300 CCM 4750 at highest concentration measured after 24 to 48 hrs by alamar blue dye based broth microdilution assay; format: functional, organism-based
[13] = system: Staphylococcus epidermidis; assay: Antibacterial activity against Staphylococcus epidermidis at highest concentration measured after 24 to 48 hrs by alamar blue dye based broth microdilution assay; format: functional, organism-based
Enterococcus faecalis = assay: Antibacterial activity against Enterococcus faecalis ATCC 29212 CCM 4224 at highest concentration measured after 24 to 48 hrs by alamar blue dye based broth microdilution assay; format: functional, organism-based
Escherichia coli = assay: Antibacterial activity against Escherichia coli ATCC 25922 CCM 3954 at highest concentration measured after 24 to 48 hrs by alamar blue dye based broth microdilution assay; format: functional, organism-based
Klebsiella pneumoniae = assay: Antibacterial activity against Klebsiella pneumoniae at highest concentration measured after 24 to 48 hrs by alamar blue dye based broth microdilution assay; format: functional, organism-based
Serratia marcescens = assay: Antibacterial activity against Serratia marcescens at highest concentration measured after 24 to 48 hrs by alamar blue dye based broth microdilution assay; format: functional, organism-based
Pseudomonas aeruginosa = assay: Antibacterial activity against Pseudomonas aeruginosa ATCC 27853 CCM 3955 at highest concentration measured after 24 to 48 hrs by alamar blue dye based broth microdilution assay; format: functional, organism-based
Candida albicans = assay: Antifungal activity against Candida albicans ATCC 24433 CCM 8320 at highest concentration measured after 24 to 48 hrs by alamar blue dye based broth microdilution assay; format: functional, organism-based
Pichia kudriavzevii = assay: Antifungal activity against Candida krusei ATCC 6258 CCM8271 at highest concentration measured after 24 to 48 hrs by alamar blue dye based broth microdilution assay; format: functional, organism-based
Candida parapsilosis = assay: Antifungal activity against Candida parapsilosis ATCC 22019 CCM 8260 at highest concentration measured after 24 to 48 hrs by alamar blue dye based broth microdilution assay; format: functional, organism-based
Candida tropicalis = assay: Antifungal activity against Candida tropicalis ATCC 750 CCM 8264 at highest concentration measured after 24 to 48 hrs by alamar blue dye based broth microdilution assay; format: functional, organism-based
Aspergillus fumigatus = assay: Antifungal activity against Aspergillus fumigatus ATCC 204305 at highest concentration measured after 24 to 48 hrs by alamar blue dye based broth microdilution assay; format: functional, organism-based
Aspergillus flavus = assay: Antifungal activity against Aspergillus flavus CCM 8363 at highest concentration measured after 24 to 48 hrs by alamar blue dye based broth microdilution assay; format: functional, organism-based
Lichtheimia corymbifera = assay: Antifungal activity against Lichtheimia corymbifera CCM 8077 at highest concentration measured after 24 to 48 hrs by alamar blue dye based broth microdilution assay; format: functional, organism-based
[14] = system: Trichophyton interdigitale; assay: Antifungal activity against Trichophyton interdigitale ATCC 9533 CCM 8377 at highest concentration measured after 72 to 120 hrs by alamar blue dye based broth microdilution assay; format: functional

SMILES	MIC99 [1]	MIC99 [2]	MIC99 (Mycobacterium avium [3])	MIC99 (Mycobacterium avium [4])	MIC99 (Mycobacterium kansasii [5])	MIC99 (Mycobacterium kansasii [6])	MIC99 (Mycobacterium kansasii [7])	MIC99 (Mycobacterium kansasii [8])	MIC99 (Mycobacterium kansasii [9])	MIC99 (Mycobacterium kansasii [10])	Activity (Staphylococcus aureus [11])	Activity (Staphylococcus aureus [12])	Activity [13]	Activity (Enterococcus faecalis)	Activity (Escherichia coli)	Activity (Klebsiella pneumoniae)	Activity (Serratia marcescens)	Activity (Pseudomonas aeruginosa)	Activity (Candida albicans)	Activity (Pichia kudriavzevii)	other results
CCCCCCCCCCCCn1c(SCc2ccccc2)nnc1-c1cc([N+](=O)[O-])cc([N+](=O)[O-])c1	2 µM (≈ 1.05 µg/mL)	4 µM (≈ 2.1 µg/mL)	250 µM (≈ 131 µg/mL)	250 µM (≈ 131 µg/mL)	2 µM (≈ 1.05 µg/mL)	4 µM (≈ 2.1 µg/mL)	4 µM (≈ 2.1 µg/mL)	2 µM (≈ 1.05 µg/mL)	4 µM (≈ 2.1 µg/mL)	4 µM (≈ 2.1 µg/mL)	inactive	inactive	inactive	inactive	inactive	inactive	inactive	inactive	inactive	inactive	Activity (Candida parapsilosis): inactive; Activity (Candida tropicalis): inactive; Activity (Aspergillus fumigatus): inactive; Activity (Aspergillus flavus): inactive; Activity (Lichtheimia corymbifera): inactive; Activity [14]: inactive
O=[N+]([O-])c1cc(CSc2nnc(-c3ccccc3)n2Cc2ccc(Cl)cc2Cl)cc([N+](=O)[O-])c1	> 32 µM	> 32 µM	250 µM (≈ 129 µg/mL)	250 µM (≈ 129 µg/mL)	> 32 µM	> 32 µM	> 32 µM	> 32 µM	> 32 µM	> 32 µM	inactive	inactive	inactive	inactive	inactive	inactive	inactive	inactive	inactive	inactive	Activity (Candida parapsilosis): inactive; Activity (Candida tropicalis): inactive; Activity (Aspergillus fumigatus): inactive; Activity (Aspergillus flavus): inactive; Activity (Lichtheimia corymbifera): inactive; Activity [14]: inactive
COc1ccc(-c2nnc(SCc3cc([N+](=O)[O-])cc([N+](=O)[O-])c3)n2Cc2ccccc2)cc1	4 µM (≈ 1.91 µg/mL)	4 µM (≈ 1.91 µg/mL)	250 µM (≈ 119 µg/mL)	250 µM (≈ 119 µg/mL)	4 µM (≈ 1.91 µg/mL)	8 µM (≈ 3.82 µg/mL)	8 µM (≈ 3.82 µg/mL)	8 µM (≈ 3.82 µg/mL)	8 µM (≈ 3.82 µg/mL)	8 µM (≈ 3.82 µg/mL)	inactive	inactive	inactive	inactive	inactive	inactive	inactive	inactive	inactive	inactive	Activity (Candida parapsilosis): inactive; Activity (Candida tropicalis): inactive; Activity (Aspergillus fumigatus): inactive; Activity (Aspergillus flavus): inactive; Activity (Lichtheimia corymbifera): inactive; Activity [14]: inactive
O=[N+]([O-])c1cc(CSc2nnc(-c3ccccc3)n2Cc2ccccc2)cc(C(F)(F)F)c1	16 µM (≈ 7.53 µg/mL)	32 µM (≈ 15.1 µg/mL)	250 µM (≈ 118 µg/mL)	250 µM (≈ 118 µg/mL)	> 32 µM	> 32 µM	> 32 µM	> 32 µM	> 32 µM	> 32 µM	inactive	inactive	inactive	inactive	inactive	inactive	inactive	inactive	inactive	inactive	Activity (Candida parapsilosis): inactive; Activity (Candida tropicalis): inactive; Activity (Aspergillus fumigatus): inactive; Activity (Aspergillus flavus): inactive; Activity (Lichtheimia corymbifera): inactive; Activity [14]: inactive
O=[N+]([O-])c1cc(Cn2c(SCc3ccccc3)nnc2-c2ccccc2)cc([N+](=O)[O-])c1	8 µM (≈ 3.58 µg/mL)	16 µM (≈ 7.16 µg/mL)	> 1000 µM	> 1000 µM	4 µM (≈ 1.79 µg/mL)	8 µM (≈ 3.58 µg/mL)	16 µM (≈ 7.16 µg/mL)	8 µM (≈ 3.58 µg/mL)	16 µM (≈ 7.16 µg/mL)	16 µM (≈ 7.16 µg/mL)	inactive	inactive	inactive	inactive	inactive	inactive	inactive	inactive	inactive	inactive	Activity (Candida parapsilosis): inactive; Activity (Candida tropicalis): inactive; Activity (Aspergillus fumigatus): inactive; Activity (Aspergillus flavus): inactive; Activity (Lichtheimia corymbifera): inactive; Activity [14]: inactive
